Assay results reported in ChEMBL document CHEMBL1129041, “Design of orally active dual inhibitors of neutral endopeptidase and angiotensin-converting enzyme with long duration of action” (J Med Chem, 1996).

Tests used:
[1] = target: T1, Angiotensin-converting enzyme (Rattus norvegicus, UniProt P47820); assay: In vitro inhibition of rat angiotensin I converting enzyme
T1 sequence (P47820 whole entry): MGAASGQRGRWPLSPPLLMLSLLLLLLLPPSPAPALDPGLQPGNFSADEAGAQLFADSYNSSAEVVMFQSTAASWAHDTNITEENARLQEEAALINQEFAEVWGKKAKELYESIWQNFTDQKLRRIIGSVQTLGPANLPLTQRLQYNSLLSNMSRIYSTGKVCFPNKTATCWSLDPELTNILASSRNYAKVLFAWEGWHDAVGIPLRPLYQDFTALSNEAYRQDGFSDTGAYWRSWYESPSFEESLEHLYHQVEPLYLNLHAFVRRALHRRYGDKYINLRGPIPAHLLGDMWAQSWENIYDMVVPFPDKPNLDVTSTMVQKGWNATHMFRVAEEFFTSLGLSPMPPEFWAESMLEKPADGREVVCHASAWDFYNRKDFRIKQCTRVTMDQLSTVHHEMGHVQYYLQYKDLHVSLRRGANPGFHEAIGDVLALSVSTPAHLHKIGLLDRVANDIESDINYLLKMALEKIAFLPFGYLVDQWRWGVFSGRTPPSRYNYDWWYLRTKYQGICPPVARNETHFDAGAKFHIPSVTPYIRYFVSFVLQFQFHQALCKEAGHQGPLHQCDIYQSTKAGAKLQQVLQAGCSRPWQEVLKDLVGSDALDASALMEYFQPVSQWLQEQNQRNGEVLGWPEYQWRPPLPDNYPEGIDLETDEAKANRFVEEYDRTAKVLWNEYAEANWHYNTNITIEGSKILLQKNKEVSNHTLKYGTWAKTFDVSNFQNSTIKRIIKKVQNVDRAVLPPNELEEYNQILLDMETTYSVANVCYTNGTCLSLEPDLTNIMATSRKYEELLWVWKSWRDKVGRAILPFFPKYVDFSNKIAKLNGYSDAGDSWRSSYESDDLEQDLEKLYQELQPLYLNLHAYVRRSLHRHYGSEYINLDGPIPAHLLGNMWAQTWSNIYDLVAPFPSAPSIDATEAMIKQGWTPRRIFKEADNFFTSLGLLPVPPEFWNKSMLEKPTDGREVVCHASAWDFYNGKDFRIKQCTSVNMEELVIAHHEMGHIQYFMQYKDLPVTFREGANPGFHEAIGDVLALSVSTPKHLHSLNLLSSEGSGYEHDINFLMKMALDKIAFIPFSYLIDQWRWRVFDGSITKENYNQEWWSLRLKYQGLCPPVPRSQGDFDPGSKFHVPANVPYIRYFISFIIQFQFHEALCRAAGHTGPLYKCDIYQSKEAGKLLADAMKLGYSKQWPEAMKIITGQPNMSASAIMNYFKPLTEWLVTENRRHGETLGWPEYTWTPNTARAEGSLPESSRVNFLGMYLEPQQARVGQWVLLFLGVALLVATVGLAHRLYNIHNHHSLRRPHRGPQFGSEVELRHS
Outline: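 ACE purified from rat testis, 0.02 pmol/100 µL final, preincubated 15 min at 37 °C with varying inhibitor in 50 mM Tris-HCl pH 8.0. N-Cbz-Phe-His-Leu added to 0.05 mM final, 15 min; stopped with 2 M NaOH. His-Leu measured fluorimetrically (ex 365, em 495 nm) against a His-Leu calibration curve. IC50 is the mean ± SEM of three experiments in triplicate.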

Neprilysin = target: T2, Neprilysin (Oryctolagus cuniculus, UniProt P08049); assay: In vitro inhibition of neutral endopeptidase
T2 sequence (P08049 whole entry): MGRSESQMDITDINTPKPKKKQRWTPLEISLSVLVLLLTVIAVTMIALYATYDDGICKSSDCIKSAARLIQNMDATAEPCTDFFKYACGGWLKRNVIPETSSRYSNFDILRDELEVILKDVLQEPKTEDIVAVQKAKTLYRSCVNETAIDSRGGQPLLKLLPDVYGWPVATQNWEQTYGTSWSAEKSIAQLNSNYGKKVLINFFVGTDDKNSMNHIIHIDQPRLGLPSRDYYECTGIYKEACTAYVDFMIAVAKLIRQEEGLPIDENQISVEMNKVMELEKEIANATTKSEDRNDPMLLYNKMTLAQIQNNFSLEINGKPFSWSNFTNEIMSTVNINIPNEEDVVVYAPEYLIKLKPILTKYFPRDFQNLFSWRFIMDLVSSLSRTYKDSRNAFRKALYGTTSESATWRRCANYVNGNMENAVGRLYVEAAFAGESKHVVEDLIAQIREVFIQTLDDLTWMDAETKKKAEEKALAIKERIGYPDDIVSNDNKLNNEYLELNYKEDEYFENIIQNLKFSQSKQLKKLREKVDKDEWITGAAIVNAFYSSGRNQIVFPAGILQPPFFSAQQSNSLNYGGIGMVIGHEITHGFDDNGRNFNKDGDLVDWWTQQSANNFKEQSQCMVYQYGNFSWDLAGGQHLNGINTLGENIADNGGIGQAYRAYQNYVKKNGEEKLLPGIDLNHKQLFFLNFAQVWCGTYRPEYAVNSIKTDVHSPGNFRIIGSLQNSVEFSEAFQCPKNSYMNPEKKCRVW
Outline: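 NEP purified from rabbit kidney, 1 pmol/100 µL final, preincubated 15 min at 25 °C with increasing inhibitor concentrations in 50 mM Tris-HCl pH 7.4. Substrate [3H]-D-Ala2-Leu-enkephalin at 20 nM final, 30 min; stopped with 0.5 M HCl. [3H]Tyr-D-Ala-Gly separated on polystyrene beads and counted by scintillation. IC50 is the mean ± SEM of three independent experiments run in triplicate.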

[2] = target: T3, Neprilysin (Mus musculus) (UniProt Q61391); assay: In vivo percent inhibition activity against kidney Neutral endopeptidase 2 hr after oral administration of a dose of 2.6 x 10e-5 mol/kg; assay type: organism-based
T3 sequence (whole entry): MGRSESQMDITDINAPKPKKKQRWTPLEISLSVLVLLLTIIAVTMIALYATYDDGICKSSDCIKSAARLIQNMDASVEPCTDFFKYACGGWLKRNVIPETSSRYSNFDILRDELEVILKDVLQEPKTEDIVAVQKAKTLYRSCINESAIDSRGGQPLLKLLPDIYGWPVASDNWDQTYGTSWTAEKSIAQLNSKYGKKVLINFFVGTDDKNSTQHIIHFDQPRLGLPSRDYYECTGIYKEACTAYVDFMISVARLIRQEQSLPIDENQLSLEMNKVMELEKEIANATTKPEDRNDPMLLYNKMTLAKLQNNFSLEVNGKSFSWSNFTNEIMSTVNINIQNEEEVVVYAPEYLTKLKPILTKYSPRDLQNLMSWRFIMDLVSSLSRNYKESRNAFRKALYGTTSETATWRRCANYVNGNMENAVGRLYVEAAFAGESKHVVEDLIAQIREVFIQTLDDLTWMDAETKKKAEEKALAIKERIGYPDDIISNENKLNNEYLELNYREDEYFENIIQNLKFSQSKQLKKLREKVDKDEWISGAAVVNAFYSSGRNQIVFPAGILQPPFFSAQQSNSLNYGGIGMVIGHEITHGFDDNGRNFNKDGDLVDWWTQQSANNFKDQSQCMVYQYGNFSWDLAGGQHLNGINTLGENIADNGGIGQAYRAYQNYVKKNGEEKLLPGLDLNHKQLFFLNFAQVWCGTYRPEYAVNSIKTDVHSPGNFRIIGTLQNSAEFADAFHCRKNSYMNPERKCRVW
Outline: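 Mice given a single oral dose in 10% ethanol/10% cremophor/80% water; kidneys taken 2 h later and homogenized at 4 °C in 50 mM Tris-HCl pH 7.4. Membrane fraction (100000g) preincubated 5 min at 25 °C with bestatin and captopril, then incubated 10 min with [3H]-D-Ala2-Leu-enkephalin (2 × 10^-8 M). [3H]Tyr-D-Ala-Gly counted; blanks contained 10^-5 M retrothiorphan.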

Row | Compound | IC50 [1] [nM] | IC50 (Neprilysin) [nM] | inhibition [2] [%]
1 | COc1ccc(C[C@H](S)C(=O)NCC(=O)N2[C@@H](c3ccccc3O)CC[C@H]2C(=O)O)cc1 | 0.42 | 2.2 | 
2 | C[C@H](NC(=O)[C@@H](S)Cc1ccccc1)C(=O)N1[C@@H](c2ccccc2)CC[C@H]1C(=O)O | 45 | 10 | 
3 | O=C(NCC(=O)N1[C@@H](c2cccc(O)c2)CC[C@H]1C(=O)O)C(S)Cc1ccc(F)cc1 (some centres not stated) | 3.8 | 5.3 | 
4 | Cc1cccc(C2CCC(C(=O)O)N2C(=O)CNC(=O)[C@@H](S)Cc2ccc(O)cc2)c1 (some centres not stated) | 3.1 | 1.5 | 
5 | O=C(NCC(=O)N1[C@@H](c2cccc(O)c2)CC[C@H]1C(=O)O)[C@@H](S)Cc1cccc(O)c1 | 3.2 | 4.3 | 
6 | COc1ccccc1[C@H]1CC[C@@H](C(=O)O)N1C(=O)CNC(=O)[C@@H](S)Cc1ccc(O)cc1 | 4.5 | 3.4 | 
7 | CC[C@H](C)C(S)C(=O)NCC(=O)N1[C@@H](c2ccccc2)CC[C@H]1C(=O)O (some centres not stated) | 3.7 | 50 | 
8 | Nc1ccc([C@H]2CC[C@@H](C(=O)O)N2C(=O)CNC(=O)[C@@H](S)Cc2ccc(O)cc2)cc1 | 23 | 26 | 
9 | O=C(NCC(=O)N1[C@@H](c2ccc(O)cc2)CC[C@H]1C(=O)O)[C@@H](S)Cc1ccc(O)cc1 | 0.46 | 6.36 | 25
10 | O=C(O)c1ccc(CC(S)C(=O)NCC(=O)N2[C@@H](c3ccccc3O)CC[C@H]2C(=O)O)cc1 (some centres not stated) | 5.3 | 62 | 
11 | COc1ccc(C[C@H](S)C(=O)NCC(=O)N2[C@@H](c3ccccc3OC)CC[C@H]2C(=O)O)cc1 | 2.2 | 2.5 | 
12 | NCCCCC(S)C(=O)NCC(=O)N1[C@@H](c2ccccc2)CC[C@H]1C(=O)O (some centres not stated) | 403 | 500 | 

Other lines, results leading:

Row | IC50 [1] [nM] | IC50 (Neprilysin) [nM] | inhibition [2] [%] | Compound
13 | 3.5 | 1.8 |  | Nc1ccc(C[C@H](S)C(=O)NCC(=O)N2[C@@H](c3ccccc3)CC[C@H]2C(=O)O)cc1
14 | 12.5 | 5.1 |  | Cc1ccccc1[C@@H]1CCC(C(=O)O)N1C(=O)CNC(=O)[C@@H](S)Cc1ccc(O)cc1 (single isomer, unassigned)
15 | 0.5 | 1 |  | O=C(NCC(=O)N1[C@@H](c2ccccc2O)CC[C@H]1C(=O)O)[C@@H](S)Cc1ccccc1
16 | 6.2 | 2.3 |  | Cc1cccc([C@H]2CC[C@@H](C(=O)O)N2C(=O)CNC(=O)[C@@H](S)Cc2ccccc2)c1
17 | 33 | 8.5 |  | Cc1ccccc1[C@@H]1CCC(C(=O)O)N1C(=O)CNC(=O)[C@@H](S)Cc1ccccc1 (single isomer, unassigned; 17)
18 | 0.9 | 1.2 |  | O=C(NCC(=O)N1[C@@H](c2ccccc2O)CC[C@H]1C(=O)O)C(S)Cc1ccc(Cl)cc1 (some centres not stated)
19 | 112 | 25 |  | Cc1ccccc1C1CC[C@H](C(=O)O)N1C(=O)CNC(=O)[C@@H](S)Cc1ccccc1 (single isomer, unassigned)
20 | 1.5 | 2.4 |  | O=C(NCC(=O)N1[C@@H](c2cccc(O)c2)CC[C@H]1C(=O)O)[C@@H](S)Cc1ccccc1
21 | 25 | 3.2 |  | O=C(NCC(=O)N1[C@@H](c2ccccc2)CC[C@H]1C(=O)O)[C@H](S)Cc1ccccc1
22 | 4.2 | 3.4 |  | O=C(NCC(=O)N1[C@@H](c2ccccc2)CC[C@H]1C(=O)O)[C@@H](S)Cc1ccc(O)cc1
23 | 48 | 17 |  | Cc1ccccc1[C@@H]1CCC(C(=O)O)N1C(=O)CNC(=O)[C@@H](S)Cc1ccccc1 (single isomer, unassigned; 18)
